Data published in ChEMBL document CHEMBL3774312, “5-Substituted 3-isopropyl-7-[4-(2-pyridyl)benzyl]amino-1(2)H-pyrazolo[4,3-d]pyrimidines with anti-proliferative activity as potent and selective inhibitors of cyclin-dependent kinases” (Eur J Med Chem, 2016).
The source made the active and inactive calls. No cut-off for these calls is given here.

Legend:
[1] = molecular target: Vascular endothelial growth factor receptor (Homo sapiens) (UniProt P17948+P35916+P35968); experiment: Inhibition of recombinant VEGFR (unknown origin) assessed as residual activity at 1 uM relative to control; type: protein assay
[2] = molecular target: Serine/threonine-protein kinase N2 (Homo sapiens) (UniProt Q16513); experiment: Inhibition of recombinant PRK2 (unknown origin) assessed as residual activity at 1 uM relative to control
[3] = molecular target: Cyclin-dependent kinase 4 (Homo sapiens, UniProt P11802); experiment: Inhibition of CDK4 (unknown origin)
[4] = Cell cycle arrest in BrdU pulse-labelled human HCT116 cells assessed as accumulation at late G2/M phase at 125 to 500 nM after 24 hrs by propidium iodide staining based flow cytometry; type: functional; conditions: HCT-116
[5] = molecular target: Serine/threonine-protein kinase PLK1 (Homo sapiens) (UniProt P53350); experiment: Inhibition of recombinant PLK1 (unknown origin) assessed as residual activity at 1 uM relative to control
[6] = molecular target: Homeodomain-interacting protein kinase 2 (Homo sapiens) (UniProt Q9H2X6); experiment: Inhibition of recombinant HIPK2 (unknown origin) assessed as residual activity at 1 uM relative to control
[7] = molecular target: High affinity nerve growth factor receptor (Homo sapiens) (UniProt P04629); experiment: Inhibition of recombinant TrkA (unknown origin) assessed as residual activity at 1 uM relative to control
[8] = molecular target: Cyclin-dependent kinase 2 (Homo sapiens) (UniProt P24941); experiment: Inhibition of CDK2 in human G361 cells assessed as reduction in phosphorylation of RNA polymerase 2 at C-terminus at 0.1 to 1 uM incubated for 24 hrs by immunoblotting analysis; type: cell-based; conditions: G-361
In short: (§1)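 Treated G361 cells were lysed in Laemmli buffer, run on SDS-PAGE and blotted to nitrocellulose. Blots were probed overnight with antibodies to RNA polymerase II phosphorylated at S5 and S2, and to total RNA polymerase II (ARNA-3). Peroxidase secondaries were then applied and signal was detected by ECL with a CCD camera.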

[9] = molecular target: Tyrosine-protein kinase JAK2 (Homo sapiens) (UniProt O60674); experiment: Inhibition of recombinant JAK2 (unknown origin) assessed as residual activity at 1 uM relative to control
[10] = molecular target: Cyclin-dependent kinase 2/cyclin E1 (Homo sapiens, UniProt P24941); experiment: Inhibition of CDK2/Cyclin E (unknown origin) expressed in sf9 cells using histone H1 as substrate in presence of [gamma33P]-ATP; type: cell-based
[11] = molecular target: Serine/threonine-protein kinase Sgk1 (Homo sapiens) (UniProt O00141); experiment: Inhibition of recombinant SGK1 (unknown origin) assessed as residual activity at 1 uM relative to control
[12] = molecular target: Serine/threonine-protein kinase 3 (Homo sapiens) (UniProt Q13188); experiment: Inhibition of recombinant MST2 (unknown origin) assessed as residual activity at 1 uM relative to control
[13] = Cell cycle arrest in BrdU pulse-labelled human HCT116 cells assessed as accumulation at late S phase at 125 to 500 nM after 24 hrs by propidium iodide staining based flow cytometry; type: functional; conditions: HCT-116
[14] = molecular target: Protein kinase C alpha type (Homo sapiens) (UniProt P17252); experiment: Inhibition of recombinant PKCalpha (unknown origin) assessed as residual activity at 1 uM relative to control
[15] = molecular target: Dual specificity protein kinase TTK (Homo sapiens) (UniProt P33981); experiment: Inhibition of recombinant TTK (unknown origin) assessed as residual activity at 1 uM relative to control
[16] = (§2) Cytotoxicity against human HCT116 cells assessed as reduction in cell viability after 72 hrs by calcein AM staining based fluorescence assay; type: functional; conditions: HCT-116, 72 h
In short: (§3)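 Cells were grown in DMEM with 10% FBS, penicillin and streptomycin at 37 °C in 5% CO2. Three doses were tested in triplicate for 72 h. Live cells were read by Calcein AM fluorescence at 485/538 nm.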

[17] = tested on: HCT-116; experiment: as §2; type: functional; in short: as §3
[18] = molecular target: Receptor-interacting serine/threonine-protein kinase 2 (Homo sapiens) (UniProt O43353); experiment: Inhibition of recombinant RIPK2 (unknown origin) assessed as residual activity at 1 uM relative to control
[19] = tested on: MCF7; experiment: Cell cycle arrest in BrdU pulse-labelled human MCF7 cells assessed as accumulation at subG1 phase at 8 to 250 nM after 24 hrs by propidium iodide staining based flow cytometry; type: functional
[20] = molecular target: Mitogen-activated protein kinase kinase kinase 11 (Homo sapiens) (UniProt Q16584); experiment: Inhibition of recombinant MLK3 (unknown origin) assessed as residual activity at 1 uM relative to control
[21] = molecular target: Tyrosine-protein kinase SYK (Homo sapiens) (UniProt P43405); experiment: Inhibition of recombinant SYK (unknown origin) assessed as residual activity at 1 uM relative to control
[22] = tested on: G-361; experiment: Induction of apoptosis in human G361 cells assessed as caspase7 activation using Ac-DEVD-AMC as substrate at IC50 preincubated for 24 hrs followed by substrate addition measured after 3 hrs by fluorescence assay; type: functional, cell-based
[23] = molecular target: Serine/threonine-protein kinase PAK 4 (Homo sapiens) (UniProt O96013); experiment: Inhibition of recombinant PAK4 (unknown origin) assessed as residual activity at 1 uM relative to control
[24] = molecular target: Casein kinase II (Homo sapiens) (UniProt P67870+P68400+P19784); experiment: Inhibition of recombinant CK2 (unknown origin) assessed as residual activity at 1 uM relative to control; type: protein-complex assay
[25] = molecular target: Casein kinase I isoform delta (Homo sapiens) (UniProt P48730); experiment: Inhibition of recombinant CK1delta (unknown origin) assessed as residual activity at 1 uM relative to control
[26] = tested on: G-361; experiment: Induction of apoptosis in human G361 cells assessed as caspase7 activation using Ac-DEVD-AMC as substrate at 5 times IC50 preincubated for 24 hrs followed by substrate addition measured after 3 hrs by fluorescence assay; type: functional, cell-based
[27] = tested on: G-361; experiment: Induction of apoptosis in human G361 cells assessed as caspase3 activation using Ac-DEVD-AMC as substrate at 5 times IC50 preincubated for 24 hrs followed by substrate addition measured after 3 hrs by fluorescence assay; type: functional, cell-based
[28] = molecular target: Serine/threonine-protein kinase D1 (Homo sapiens) (UniProt Q15139); experiment: Inhibition of recombinant PKD1 (unknown origin) assessed as residual activity at 1 uM relative to control
[29] = molecular target: Cyclin-dependent kinase 2 (Homo sapiens) (UniProt P24941); experiment: Inhibition of CDK2 in human G361 cells assessed as reduction in phosphorylation of RNA polymerase 2 at C-terminus at 1 uM incubated for 0.5 to 24 hrs by immunoblotting analysis; type: cell-based; conditions: G-361; in short: as §1
[30] = molecular target: Cyclin-dependent kinase 7 (Homo sapiens, UniProt P50613); experiment: Inhibition of CDK7 (unknown origin)
[31] = molecular target: Ribosomal protein S6 kinase alpha-5 (Homo sapiens) (UniProt O75582); experiment: Inhibition of recombinant MSK1 (unknown origin) assessed as residual activity at 1 uM relative to control
Chain of Ribosomal protein S6 kinase alpha-5 (Homo sapiens) (O75582 whole entry, looked up): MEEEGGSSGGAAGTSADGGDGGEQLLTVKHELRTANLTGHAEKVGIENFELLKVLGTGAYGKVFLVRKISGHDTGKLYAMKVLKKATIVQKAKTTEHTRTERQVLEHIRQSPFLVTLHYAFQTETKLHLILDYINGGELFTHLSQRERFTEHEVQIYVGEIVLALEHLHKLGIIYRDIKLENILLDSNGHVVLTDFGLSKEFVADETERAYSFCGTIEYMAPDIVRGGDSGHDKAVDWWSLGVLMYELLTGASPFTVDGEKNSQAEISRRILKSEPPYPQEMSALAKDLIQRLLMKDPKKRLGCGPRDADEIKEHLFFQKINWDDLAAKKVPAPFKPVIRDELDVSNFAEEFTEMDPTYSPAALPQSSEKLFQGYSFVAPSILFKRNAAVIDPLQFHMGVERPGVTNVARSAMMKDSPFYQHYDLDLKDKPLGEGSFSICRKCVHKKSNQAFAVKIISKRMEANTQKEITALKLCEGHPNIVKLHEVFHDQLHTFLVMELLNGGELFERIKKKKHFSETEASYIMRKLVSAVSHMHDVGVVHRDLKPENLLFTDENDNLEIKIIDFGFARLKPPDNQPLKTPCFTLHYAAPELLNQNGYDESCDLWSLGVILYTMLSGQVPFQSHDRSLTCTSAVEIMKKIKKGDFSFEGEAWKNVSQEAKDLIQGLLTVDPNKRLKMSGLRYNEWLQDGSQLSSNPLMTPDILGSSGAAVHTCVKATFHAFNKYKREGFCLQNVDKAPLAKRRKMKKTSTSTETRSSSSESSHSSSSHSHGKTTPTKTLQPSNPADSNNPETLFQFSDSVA

Chain of Vascular endothelial growth factor receptor (Homo sapiens) (P17948 whole entry, looked up): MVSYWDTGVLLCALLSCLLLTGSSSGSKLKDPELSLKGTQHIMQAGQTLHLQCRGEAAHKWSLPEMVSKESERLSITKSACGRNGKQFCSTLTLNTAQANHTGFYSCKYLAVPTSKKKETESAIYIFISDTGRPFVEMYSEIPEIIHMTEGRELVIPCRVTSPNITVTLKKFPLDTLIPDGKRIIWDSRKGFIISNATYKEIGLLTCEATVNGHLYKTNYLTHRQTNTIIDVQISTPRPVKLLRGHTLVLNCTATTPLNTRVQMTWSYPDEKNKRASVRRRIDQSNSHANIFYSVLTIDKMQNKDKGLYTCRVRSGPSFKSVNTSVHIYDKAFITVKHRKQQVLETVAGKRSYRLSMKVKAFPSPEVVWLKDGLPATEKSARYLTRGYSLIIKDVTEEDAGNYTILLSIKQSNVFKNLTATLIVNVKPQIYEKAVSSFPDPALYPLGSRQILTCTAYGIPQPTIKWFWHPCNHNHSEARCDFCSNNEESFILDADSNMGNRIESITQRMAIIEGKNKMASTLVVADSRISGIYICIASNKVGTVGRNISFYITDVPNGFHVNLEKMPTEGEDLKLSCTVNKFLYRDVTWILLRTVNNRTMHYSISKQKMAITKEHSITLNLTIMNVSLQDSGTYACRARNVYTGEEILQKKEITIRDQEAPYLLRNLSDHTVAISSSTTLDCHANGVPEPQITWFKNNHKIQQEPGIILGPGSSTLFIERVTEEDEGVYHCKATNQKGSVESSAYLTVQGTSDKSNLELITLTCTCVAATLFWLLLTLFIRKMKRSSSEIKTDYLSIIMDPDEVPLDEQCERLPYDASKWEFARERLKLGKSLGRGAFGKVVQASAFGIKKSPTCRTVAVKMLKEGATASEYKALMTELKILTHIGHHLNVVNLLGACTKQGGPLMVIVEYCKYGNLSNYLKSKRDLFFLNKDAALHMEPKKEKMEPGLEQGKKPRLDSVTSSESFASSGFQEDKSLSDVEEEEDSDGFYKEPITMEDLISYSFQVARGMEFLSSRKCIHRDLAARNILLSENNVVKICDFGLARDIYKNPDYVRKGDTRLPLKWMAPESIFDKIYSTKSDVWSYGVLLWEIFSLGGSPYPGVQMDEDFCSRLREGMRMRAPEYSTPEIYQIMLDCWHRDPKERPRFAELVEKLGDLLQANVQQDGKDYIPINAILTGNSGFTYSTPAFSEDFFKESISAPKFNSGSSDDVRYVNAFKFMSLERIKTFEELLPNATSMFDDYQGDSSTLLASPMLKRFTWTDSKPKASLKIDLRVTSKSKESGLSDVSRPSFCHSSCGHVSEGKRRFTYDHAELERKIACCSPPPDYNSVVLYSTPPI
Chain of Vascular endothelial growth factor receptor (Homo sapiens) (P35916 whole entry, looked up): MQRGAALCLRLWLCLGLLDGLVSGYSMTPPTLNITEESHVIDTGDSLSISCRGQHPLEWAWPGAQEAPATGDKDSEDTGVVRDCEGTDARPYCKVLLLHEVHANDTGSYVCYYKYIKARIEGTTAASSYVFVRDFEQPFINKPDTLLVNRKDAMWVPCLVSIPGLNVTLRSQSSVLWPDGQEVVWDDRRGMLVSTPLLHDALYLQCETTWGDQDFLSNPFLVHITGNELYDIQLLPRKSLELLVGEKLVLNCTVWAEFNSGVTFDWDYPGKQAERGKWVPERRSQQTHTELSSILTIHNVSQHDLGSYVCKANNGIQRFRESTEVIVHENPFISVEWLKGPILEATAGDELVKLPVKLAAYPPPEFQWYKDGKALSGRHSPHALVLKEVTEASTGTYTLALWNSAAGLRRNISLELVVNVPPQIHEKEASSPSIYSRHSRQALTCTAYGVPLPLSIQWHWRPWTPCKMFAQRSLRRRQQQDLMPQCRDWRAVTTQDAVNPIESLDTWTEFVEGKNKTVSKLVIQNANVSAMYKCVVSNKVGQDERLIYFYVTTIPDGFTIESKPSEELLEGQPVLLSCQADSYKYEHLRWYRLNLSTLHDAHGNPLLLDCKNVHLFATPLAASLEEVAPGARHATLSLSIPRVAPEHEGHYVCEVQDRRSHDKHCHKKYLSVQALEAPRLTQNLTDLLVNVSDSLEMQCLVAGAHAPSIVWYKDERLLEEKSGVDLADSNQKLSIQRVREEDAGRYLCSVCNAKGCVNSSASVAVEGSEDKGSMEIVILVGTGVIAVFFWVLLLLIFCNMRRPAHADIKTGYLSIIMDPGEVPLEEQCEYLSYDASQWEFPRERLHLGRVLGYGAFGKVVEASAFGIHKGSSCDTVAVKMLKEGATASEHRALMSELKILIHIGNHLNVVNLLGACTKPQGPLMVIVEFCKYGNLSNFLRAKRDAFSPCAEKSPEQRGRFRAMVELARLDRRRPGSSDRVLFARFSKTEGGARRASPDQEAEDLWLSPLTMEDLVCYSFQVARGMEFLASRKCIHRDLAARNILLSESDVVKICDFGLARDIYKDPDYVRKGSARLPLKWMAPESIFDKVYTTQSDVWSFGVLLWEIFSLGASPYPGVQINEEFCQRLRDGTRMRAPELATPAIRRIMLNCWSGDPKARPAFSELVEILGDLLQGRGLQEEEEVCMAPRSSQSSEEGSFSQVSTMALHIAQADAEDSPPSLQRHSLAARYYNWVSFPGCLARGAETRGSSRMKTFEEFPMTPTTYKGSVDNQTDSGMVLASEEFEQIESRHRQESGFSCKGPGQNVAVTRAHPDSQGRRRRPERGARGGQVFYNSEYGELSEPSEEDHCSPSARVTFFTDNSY
Chain of Vascular endothelial growth factor receptor (Homo sapiens) (P35968 whole entry, looked up): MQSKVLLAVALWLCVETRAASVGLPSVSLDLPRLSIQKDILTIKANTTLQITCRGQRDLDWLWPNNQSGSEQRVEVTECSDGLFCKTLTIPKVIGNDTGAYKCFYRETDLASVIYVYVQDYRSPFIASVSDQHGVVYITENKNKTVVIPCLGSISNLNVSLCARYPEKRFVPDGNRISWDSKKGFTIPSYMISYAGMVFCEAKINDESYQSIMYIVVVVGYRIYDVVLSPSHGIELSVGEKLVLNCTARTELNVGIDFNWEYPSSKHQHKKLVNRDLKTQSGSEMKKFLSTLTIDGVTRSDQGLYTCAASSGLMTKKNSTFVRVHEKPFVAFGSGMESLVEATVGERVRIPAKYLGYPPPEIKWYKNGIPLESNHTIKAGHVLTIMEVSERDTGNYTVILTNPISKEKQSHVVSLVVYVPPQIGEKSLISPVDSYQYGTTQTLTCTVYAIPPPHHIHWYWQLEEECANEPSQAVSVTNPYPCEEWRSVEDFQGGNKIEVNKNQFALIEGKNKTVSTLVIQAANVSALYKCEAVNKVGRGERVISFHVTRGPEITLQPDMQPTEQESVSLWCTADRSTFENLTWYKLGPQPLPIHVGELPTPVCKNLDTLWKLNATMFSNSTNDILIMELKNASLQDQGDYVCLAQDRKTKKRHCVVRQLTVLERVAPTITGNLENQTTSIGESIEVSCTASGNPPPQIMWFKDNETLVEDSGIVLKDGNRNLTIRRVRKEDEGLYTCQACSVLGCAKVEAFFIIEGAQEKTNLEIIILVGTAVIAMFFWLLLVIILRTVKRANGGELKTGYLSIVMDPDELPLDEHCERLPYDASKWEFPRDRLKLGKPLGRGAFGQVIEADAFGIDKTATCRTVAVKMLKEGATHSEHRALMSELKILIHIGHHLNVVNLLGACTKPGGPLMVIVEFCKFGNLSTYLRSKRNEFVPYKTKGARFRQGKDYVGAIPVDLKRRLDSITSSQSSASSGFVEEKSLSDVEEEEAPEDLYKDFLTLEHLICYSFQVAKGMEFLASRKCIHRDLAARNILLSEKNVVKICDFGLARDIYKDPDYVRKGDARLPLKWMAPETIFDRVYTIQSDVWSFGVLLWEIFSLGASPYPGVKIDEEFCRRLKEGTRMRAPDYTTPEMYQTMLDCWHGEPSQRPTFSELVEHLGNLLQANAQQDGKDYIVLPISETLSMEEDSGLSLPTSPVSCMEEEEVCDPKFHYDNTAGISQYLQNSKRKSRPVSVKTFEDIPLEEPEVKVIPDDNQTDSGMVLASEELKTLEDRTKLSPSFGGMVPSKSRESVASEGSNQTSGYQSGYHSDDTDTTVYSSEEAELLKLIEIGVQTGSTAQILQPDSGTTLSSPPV

CC(O)CNc1nc(NCc2ccc(-c3ccccn3)cc2)c2[nH]nc(C(C)C)c2n1 (stereo unspecified)
Activity [1]: > 100%
Activity [2]: > 100%
IC50 [3]: > 2000 nM
Activity [4]: Active
Activity [5]: 97%
Activity [6]: > 100%
Activity [7]: > 100%
inhibition [8]: Active
Activity [9]: > 100%
IC50 [10]: 21 nM
Activity [11]: > 100%
Activity [12]: > 100%
Activity [13]: Active
Activity [14]: > 100%
Activity [15]: 79%
IC50 [16]: 87 nM
Activity [17]: Dose-dependent effect
Activity [18]: > 100%
Activity [19]: Active
Activity [20]: 98%
Activity [21]: > 100%
Activity [22]: Active
Activity [23]: 69%
Activity [24]: 89%
Activity [25]: 67%
Activity [26]: Active
Activity [27]: Active
Activity [28]: > 100%
inhibition [29]: Active
IC50 [30]: 2780 nM
Activity [31]: 97%
